Blank lines part the entries; values can stand above or below the compound they belong to.
Key:
[1] = molecular target: T1, Serine/threonine-protein kinase PLK4 (Homo sapiens, UniProt O00444); test: Inhibition of human recombinant PLK4 incubated for 1 hrs by LanthaScreen Eu kinase FRET assay
T1 sequence (O00444 whole entry): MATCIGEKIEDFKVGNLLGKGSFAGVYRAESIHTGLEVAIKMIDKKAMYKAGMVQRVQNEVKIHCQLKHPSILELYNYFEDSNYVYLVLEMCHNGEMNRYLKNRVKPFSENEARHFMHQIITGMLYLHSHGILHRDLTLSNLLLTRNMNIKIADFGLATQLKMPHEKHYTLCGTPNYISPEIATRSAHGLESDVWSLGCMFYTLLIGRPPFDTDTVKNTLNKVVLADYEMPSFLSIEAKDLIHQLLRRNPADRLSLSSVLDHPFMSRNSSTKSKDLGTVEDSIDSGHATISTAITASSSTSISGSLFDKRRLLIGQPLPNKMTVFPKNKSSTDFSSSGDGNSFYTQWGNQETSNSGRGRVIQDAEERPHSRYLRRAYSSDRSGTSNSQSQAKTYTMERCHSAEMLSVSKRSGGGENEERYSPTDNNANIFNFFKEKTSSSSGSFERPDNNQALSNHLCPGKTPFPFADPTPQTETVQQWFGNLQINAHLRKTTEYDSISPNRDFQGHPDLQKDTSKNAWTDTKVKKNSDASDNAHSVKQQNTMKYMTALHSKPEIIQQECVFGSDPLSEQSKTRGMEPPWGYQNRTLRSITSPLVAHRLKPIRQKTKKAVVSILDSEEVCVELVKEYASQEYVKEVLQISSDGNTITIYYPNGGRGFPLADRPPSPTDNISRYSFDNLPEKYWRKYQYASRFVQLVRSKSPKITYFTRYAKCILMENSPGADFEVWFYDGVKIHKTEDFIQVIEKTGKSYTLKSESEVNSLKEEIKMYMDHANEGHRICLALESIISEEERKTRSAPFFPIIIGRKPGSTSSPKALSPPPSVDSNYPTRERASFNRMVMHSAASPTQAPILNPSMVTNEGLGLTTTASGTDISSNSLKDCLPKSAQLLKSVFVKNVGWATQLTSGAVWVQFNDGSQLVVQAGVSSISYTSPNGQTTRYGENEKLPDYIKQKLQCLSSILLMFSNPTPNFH

[2] = Metabolic stability in human liver microsomes assessed as parent compound remaining in absence of NADPH as co-foctor and measured after 60 mins by LC-MS/MS analysis; assay type: ADME, Microsome; conditions: read-out: Stability
MDA-MB-231 = test: Antiproliferative activity against human MDA-MB-231 cells assessed as cell growth inhibition incubated for 5 days by MTT assay; assay type: functional, cell-based; conditions: MDA-MB-231, 120 h
[3] = Metabolic stability in human liver microsomes assessed as parent compound remaining in presence of NADPH as co-foctor and measured after 60 mins by LC-MS/MS analysis; assay type: ADME, Microsome; conditions: read-out: Stability
[4] = Metabolic stability in human liver microsomes assessed as intrinsic clearance in presence of NADPH as co-foctor incubated for 60 mins by LC-MS/MS analysis; assay type: ADME, Microsome; conditions: read-out: CLH
[5] = Metabolic stability in human liver microsomes assessed as half life in presence of NADPH as co-foctor incubated for 60 mins by LC-MS/MS analysis; assay type: ADME, Microsome
BT-474 = test: Antiproliferative activity against human BT-474 cells assessed as cell growth inhibition incubated for 5 days by MTT assay; assay type: functional, cell-based; conditions: BT-474, 120 h
MCF7 = test: Antiproliferative activity against human MCF7 cells assessed as cell growth inhibition incubated for 5 days by MTT assay; assay type: functional, cell-based; conditions: MCF7, 120 h
[6] = Metabolic stability in human plasma assessed as half life and measured upto 120 mins by LC-MS/MS analysis; assay type: ADME, cell-free
Summary of the method: (§1)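 Pooled frozen plasma was thawed at 37 °C and centrifuged to remove clots. Compound was spiked to a final 2 μM (duplicate) and incubated at 37 °C. At 0, 10, 30, 60 and 120 min, protein was precipitated with acetonitrile stop solution containing tolbutamide and labetalol internal standards. Samples were centrifuged at 4000 rpm and 4 °C, and the supernatant was analysed by LC–MS/MS.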

CYP2C19 = CYP2C19 (Homo sapiens, UniProt P33261); test: Inhibition of CYP2C19 in human liver microsomes at 10 uM preincubated for 10 mins followed by NADPH cofactor addition and measured after 10 mins by LC-MS/MS analysis; assay type: ADME, Microsome; conditions: time 20 min
Sequence of CYP2C19 (P33261 whole entry, canonical isoform): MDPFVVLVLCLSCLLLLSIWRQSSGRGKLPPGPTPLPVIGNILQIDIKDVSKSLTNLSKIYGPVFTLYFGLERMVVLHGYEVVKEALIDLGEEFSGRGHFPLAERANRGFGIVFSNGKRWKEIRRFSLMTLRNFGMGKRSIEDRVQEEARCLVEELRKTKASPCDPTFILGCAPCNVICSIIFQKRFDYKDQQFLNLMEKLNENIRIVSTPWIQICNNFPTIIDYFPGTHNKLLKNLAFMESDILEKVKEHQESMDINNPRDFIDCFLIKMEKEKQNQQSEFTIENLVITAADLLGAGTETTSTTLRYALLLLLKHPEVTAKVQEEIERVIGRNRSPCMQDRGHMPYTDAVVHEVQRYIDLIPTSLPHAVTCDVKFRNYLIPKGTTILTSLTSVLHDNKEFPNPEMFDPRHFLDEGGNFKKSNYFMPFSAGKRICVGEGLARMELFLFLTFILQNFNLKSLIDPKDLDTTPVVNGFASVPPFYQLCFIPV
Summary of the method: (§2)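 Human liver microsome (HLM) incubation with isoform-specific substrate solutions. Test compound was added from a 100× working solution. Mixture was pre-warmed about 10 min at 37 °C, then NADPH cofactor was added and incubated 10 min at 37 °C. The reaction was stopped with cold stop solution, centrifuged at 4000 rpm for 20 min, and the supernatant was diluted and analysed by LC–MS/MS.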

[7] = Metabolic stability in human plasma assessed as parent compound remaining and measured after 120 mins by LC-MS/MS analysis; assay type: ADME, cell-free; conditions: read-out: Stability; summary of the method: as §1
[8] = Metabolic stability in human plasma assessed as parent compound remaining and measured after 10 mins by LC-MS/MS analysis; assay type: ADME, cell-free; conditions: read-out: Stability; summary of the method: as §1
CYP2C9 = CYP2C9 (Homo sapiens, UniProt P11712); test: Inhibition of CYP2C9 in human liver microsomes at 10 uM preincubated for 10 mins followed by NADPH cofactor addition and measured after 10 mins by LC-MS/MS analysis; assay type: ADME, Microsome; conditions: time 20 min
Sequence of CYP2C9 (P11712 whole entry): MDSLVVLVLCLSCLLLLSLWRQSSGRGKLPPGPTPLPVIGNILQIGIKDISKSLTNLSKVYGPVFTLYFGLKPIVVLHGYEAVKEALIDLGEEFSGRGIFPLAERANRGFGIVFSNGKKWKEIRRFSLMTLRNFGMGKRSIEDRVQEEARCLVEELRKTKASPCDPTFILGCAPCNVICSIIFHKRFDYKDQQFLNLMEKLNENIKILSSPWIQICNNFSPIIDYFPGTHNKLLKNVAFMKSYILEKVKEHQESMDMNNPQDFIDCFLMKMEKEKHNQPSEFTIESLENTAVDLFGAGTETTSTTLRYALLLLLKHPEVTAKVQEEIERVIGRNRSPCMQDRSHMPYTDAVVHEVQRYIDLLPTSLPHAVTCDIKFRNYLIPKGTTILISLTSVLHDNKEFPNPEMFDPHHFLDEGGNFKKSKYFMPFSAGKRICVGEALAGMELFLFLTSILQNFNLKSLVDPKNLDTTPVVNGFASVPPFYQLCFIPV

[9] = Metabolic stability in human plasma assessed as parent compound remaining and measured after 0 mins by LC-MS/MS analysis; assay type: ADME, cell-free; conditions: read-out: Stability; summary of the method: as §1
[10] = Metabolic stability in human plasma assessed as parent compound remaining and measured after 60 mins by LC-MS/MS analysis; assay type: ADME, cell-free; conditions: read-out: Stability; summary of the method: as §1
CYP3A4 = CYP3A4 (Homo sapiens, UniProt P08684); test: Inhibition of CYP3A4 in human liver microsomes at 10 uM preincubated for 10 mins followed by NADPH cofactor addition and measured after 10 mins by LC-MS/MS analysis; assay type: ADME, Microsome; conditions: time 20 min; summary of the method: as §2
Sequence of CYP3A4 (P08684 whole entry): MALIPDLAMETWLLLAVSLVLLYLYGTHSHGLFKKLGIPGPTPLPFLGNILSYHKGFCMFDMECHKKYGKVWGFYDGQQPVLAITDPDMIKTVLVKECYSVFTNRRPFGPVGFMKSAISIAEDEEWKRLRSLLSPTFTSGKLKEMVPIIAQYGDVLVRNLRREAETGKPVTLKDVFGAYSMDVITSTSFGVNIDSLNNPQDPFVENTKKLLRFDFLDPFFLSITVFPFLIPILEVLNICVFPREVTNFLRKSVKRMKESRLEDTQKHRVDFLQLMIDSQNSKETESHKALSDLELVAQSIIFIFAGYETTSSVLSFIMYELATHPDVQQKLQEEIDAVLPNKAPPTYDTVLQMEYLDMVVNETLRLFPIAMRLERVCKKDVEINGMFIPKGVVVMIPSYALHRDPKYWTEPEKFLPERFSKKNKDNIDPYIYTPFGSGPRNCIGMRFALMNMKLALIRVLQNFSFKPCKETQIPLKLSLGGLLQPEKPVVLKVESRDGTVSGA

CYP2D6 = CYP2D6 (Homo sapiens, UniProt P10635); test: Inhibition of CYP2D6 in human liver microsomes at 10 uM preincubated for 10 mins followed by NADPH cofactor addition and measured after 10 mins by LC-MS/MS analysis; assay type: ADME, Microsome; conditions: time 20 min; summary of the method: as §2
Sequence of CYP2D6 (P10635 whole entry): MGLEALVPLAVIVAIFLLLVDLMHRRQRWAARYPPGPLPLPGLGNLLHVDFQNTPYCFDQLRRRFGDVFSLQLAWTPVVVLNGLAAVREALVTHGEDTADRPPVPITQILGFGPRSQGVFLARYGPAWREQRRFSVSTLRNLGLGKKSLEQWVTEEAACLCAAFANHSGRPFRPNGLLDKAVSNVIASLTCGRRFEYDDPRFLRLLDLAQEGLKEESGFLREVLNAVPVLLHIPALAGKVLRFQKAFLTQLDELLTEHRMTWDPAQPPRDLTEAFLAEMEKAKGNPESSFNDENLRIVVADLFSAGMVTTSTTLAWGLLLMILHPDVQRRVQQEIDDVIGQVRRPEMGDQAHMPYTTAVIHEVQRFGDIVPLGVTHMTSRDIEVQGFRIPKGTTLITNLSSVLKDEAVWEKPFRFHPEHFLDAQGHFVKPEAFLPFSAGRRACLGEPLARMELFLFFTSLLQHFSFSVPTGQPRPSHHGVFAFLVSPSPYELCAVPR

CYP1A2 = molecular target: T2, CYP1A2 (Homo sapiens, UniProt P05177); test: Inhibition of CYP1A2 in human liver microsomes at 10 uM preincubated for 10 mins followed by NADPH cofactor addition and measured after 10 mins by LC-MS/MS analysis; assay type: ADME, Microsome; conditions: time 20 min; summary of the method: as §2
T2 sequence (P05177 whole entry): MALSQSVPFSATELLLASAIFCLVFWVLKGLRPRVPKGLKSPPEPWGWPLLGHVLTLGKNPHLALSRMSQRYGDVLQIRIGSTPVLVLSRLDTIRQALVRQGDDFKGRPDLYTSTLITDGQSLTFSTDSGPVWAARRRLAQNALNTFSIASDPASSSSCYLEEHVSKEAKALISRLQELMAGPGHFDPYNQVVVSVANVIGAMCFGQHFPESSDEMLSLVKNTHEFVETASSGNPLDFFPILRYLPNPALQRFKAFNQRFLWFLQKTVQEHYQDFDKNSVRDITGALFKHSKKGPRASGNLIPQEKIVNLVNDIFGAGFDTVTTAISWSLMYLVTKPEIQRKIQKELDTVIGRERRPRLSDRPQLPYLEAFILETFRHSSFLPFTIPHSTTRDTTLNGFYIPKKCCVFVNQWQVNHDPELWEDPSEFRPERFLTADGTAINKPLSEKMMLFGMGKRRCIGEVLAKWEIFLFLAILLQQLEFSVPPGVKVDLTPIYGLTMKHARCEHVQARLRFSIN

[11] = Metabolic stability in human plasma assessed as parent compound remaining and measured after 30 mins by LC-MS/MS analysis; assay type: ADME, cell-free; conditions: read-out: Stability; summary of the method: as §1

IC50 [1]: 56 nM
SMILES: Nc1ccc(Sc2ccnc(Nc3ccc(N4CCOCC4)cc3)n2)cc1F

IC50 [1]: 79 nM
SMILES: Fc1cccc(Sc2ccnc(Nc3ccc(N4CCOCC4)cc3)n2)c1

IC50 [1]: 17 nM
remaining at 1 h [2]: 94.4%
IC50 (MDA-MB-231): 5110 nM
remaining at 1 h [3]: 48.7%
microsomal CLint [4]: 23.8 µL/min/mg
half-life [5]: 0.972 h
IC50 (BT-474): > 20000 nM
IC50 (MCF7): 8720 nM
SMILES: Nc1ccc(Sc2ccnc(Nc3ccc(N4CCOCC4)cc3)n2)cc1

IC50 [1]: 35 nM
IC50 (MDA-MB-231): 8080 nM
IC50 (BT-474): 9320 nM
IC50 (MCF7): 3450 nM
SMILES: Nc1ccc(Sc2ccnc(Nc3ccc(N4CCOCC4)cc3)n2)c(F)c1

IC50 [1]: 71 nM
SMILES: CNc1ccc(Sc2ccnc(Nc3ccc(N4CCOCC4)cc3)n2)cc1

IC50 [1]: 39 nM
IC50 (MDA-MB-231): 4470 nM
IC50 (BT-474): 16200 nM
IC50 (MCF7): 3860 nM
SMILES: Nc1ccc(Sc2ccnc(Nc3ccc(C(=O)N4CCOCC4)cc3)n2)cc1

IC50 [1]: 45 nM
IC50 (MDA-MB-231): 5150 nM
IC50 (BT-474): 12900 nM
IC50 (MCF7): > 20000 nM
SMILES: Nc1ccc(Sc2ccnc(Nc3cccc(N4CCOCC4)c3)n2)cc1

IC50 [1]: 198 nM
SMILES: Fc1ccc(Sc2ccnc(Nc3ccc(N4CCOCC4)cc3)n2)cc1

IC50 [1]: 1100 nM
SMILES: Nc1ccc(Sc2ccnc(Nc3ccc(N4CCSCC4)cc3)n2)cc1

IC50 [1]: 153 nM
SMILES: Nc1cccc(Sc2ccnc(Nc3ccc(N4CCOCC4)cc3)n2)c1

IC50 [1]: 2380 nM
SMILES: Brc1cccc(Sc2ccnc(Nc3ccc(N4CCOCC4)cc3)n2)c1

IC50 [1]: 139 nM
SMILES: Nc1ccc(Sc2ccnc(Nc3ccc(N4CCNCC4)cc3)n2)cc1

IC50 [1]: 219 nM
SMILES: Brc1ccccc1Sc1ccnc(Nc2ccc(N3CCOCC3)cc2)n1

IC50 [1]: 1430 nM
SMILES: Clc1cccc(Sc2ccnc(Nc3ccc(N4CCOCC4)cc3)n2)c1

IC50 [1]: 137 nM
SMILES: Nc1ccc(Sc2ccnc(Nc3cccc(CN4CCOCC4)c3)n2)cc1

IC50 [1]: 125 nM
SMILES: c1cc(Sc2ccc3[nH]ncc3c2)nc(Nc2ccc(N3CCOCC3)cc2)n1

IC50 [1]: 142 nM
SMILES: Clc1ccccc1Sc1ccnc(Nc2ccc(N3CCOCC3)cc2)n1

IC50 [1]: 519 nM
SMILES: Nc1ccc(Sc2ccnc(Nc3ccccc3)n2)cc1

IC50 [1]: 176 nM
SMILES: c1ccc(CNc2ccnc(Nc3ccc(N4CCOCC4)cc3)n2)cc1

IC50 [1]: 149 nM
SMILES: Clc1ccc(Sc2ccnc(Nc3ccc(N4CCOCC4)cc3)n2)cc1

IC50 [1]: 189 nM
SMILES: Brc1ccc(Sc2ccnc(Nc3ccc(N4CCOCC4)cc3)n2)cc1

IC50 [1]: 81 nM
SMILES: c1ccc(Oc2ccnc(Nc3ccc(N4CCOCC4)cc3)n2)cc1

IC50 [1]: 136 nM
SMILES: Fc1ccccc1Sc1ccnc(Nc2ccc(N3CCOCC3)cc2)n1

IC50 [1]: 57 nM
SMILES: Nc1ccc(Sc2ccnc(Nc3ccc(NC4CCNCC4)cc3)n2)cc1

IC50 [1]: 31 nM
IC50 (MDA-MB-231): 7570 nM
IC50 (BT-474): > 20000 nM
IC50 (MCF7): > 20000 nM
SMILES: c1ccc(Sc2ccnc(Nc3ccc(N4CCOCC4)cc3)n2)cc1

IC50 [1]: 177 nM
SMILES: c1ccc2c(Sc3ccnc(Nc4ccc(N5CCOCC5)cc4)n3)cccc2c1

IC50 [1]: 65 nM
SMILES: c1ccc(Nc2ccnc(Nc3ccc(N4CCOCC4)cc3)n2)cc1

IC50 [1]: 80 nM
SMILES: Nc1ccc(Sc2ccnc(Nc3ccc(NC4CCNC4)cc3)n2)cc1 (stereo unspecified)

half-life [6]: > 4.82 h
inhibition at 10 min, 10 µM (CYP2C19): 48.7%
IC50 [1]: 7 nM
remaining at 1 h [2]: 104%
remaining at 2 h [7]: 104%
remaining at 10 min [8]: 105%
IC50 (MDA-MB-231): 2130 nM
remaining at 1 h [3]: 100%
microsomal CLint [4]: < 9.6 µL/min/mg
inhibition at 10 min, 10 µM (CYP2C9): 42.9%
remaining at 0 h [9]: 100%
remaining at 1 h [10]: 107%
half-life [5]: > 2.42 h
inhibition at 10 min, 10 µM (CYP3A4): 14.4%
inhibition at 10 min, 10 µM (CYP2D6): 8%
inhibition at 10 min, 10 µM (CYP1A2): 33.1%
remaining at 0.5 h [11]: 114%
IC50 (BT-474): 7810 nM
IC50 (MCF7): 1440 nM
SMILES: Nc1ccc(Sc2ccnc(Nc3ccc(NC4CCOCC4)cc3)n2)cc1

IC50 [1]: 297 nM
SMILES: Nc1ccccc1Sc1ccnc(Nc2ccc(N3CCOCC3)cc2)n1

IC50 [1]: 379 nM
SMILES: Nc1ccc(Sc2ccnc(Nc3ccc(CN4CCNCC4)cc3)n2)cc1

IC50 [1]: 64 nM
SMILES: Nc1ccc(Sc2ccnc(Nc3ccc(CN4CCOCC4)cc3)n2)cc1

IC50 [1]: 313 nM
SMILES: CN(C)c1ccc(Sc2ccnc(Nc3ccc(N4CCOCC4)cc3)n2)cc1

IC50 [1]: 6620 nM
SMILES: COC(=O)c1cc(Nc2nccc(Sc3ccc(N)cc3)n2)ccc1NC1CCOCC1

IC50 [1]: 102 nM
SMILES: CNC(=O)c1ccccc1Sc1ccnc(Nc2ccc(N3CCOCC3)cc2)n1

IC50 [1]: 46 nM
IC50 (MDA-MB-231): 6480 nM
IC50 (BT-474): > 20000 nM
IC50 (MCF7): > 20000 nM
SMILES: c1cc(Sc2ccnc(Nc3ccc(N4CCOCC4)cc3)n2)c2cccnc2c1

From ChEMBL document CHEMBL5329176, “Design, synthesis, and biological evaluation of novel pyrimidin-2-amine derivatives as potent PLK4 inhibitors” (RSC Med Chem, 2023)
